System: MS2 coat protein
Test: apparent Kd, MS2 coat protein; higher = weaker binding; RNA-MaP array; FMN 200 µM where present
In short: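 Green signal was scaled to red-channel RNA signal and control-cluster median Fmax, and the apparent Kd was taken as the median of filtered per-cluster binding-curve fits. The binding series used SNAP-549-labelled MS2 coat protein from 0.7 or 1.5 nM, doubling to 3 µM, on designs transcribed by stalled E. coli RNA polymerase on Illumina sequencing-chip clusters. Each series ran without and then with constant ligand in 100 mM Tris-HCl pH 7.5, 80 mM KCl, 4 mM MgCl2, BSA, DTT, yeast tRNA and Tween-20.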

[1] = designed as: OFF switch for flavin mononucleotide, no ligand
[2] = ligand present: flavin mononucleotide, designed as: OFF switch for flavin mononucleotide
[3] = designed as: ON switch for flavin mononucleotide, no ligand
[4] = ligand present: flavin mononucleotide, designed as: ON switch for flavin mononucleotide

| Sequence | apparent Kd [1] [nM] | apparent Kd [2] [nM] | apparent Kd [3] [nM] | apparent Kd [4] [nM] |
| --- | --- | --- | --- | --- |
| UCUGCCGCCGUGAGGAUAUGCCCGCGCGCCCGCGGGCAGAAGGCACAUGAGGAUCACCCAUGUCCCGCGGUUUU | 16.3 | 37.3 |  |  |
| CGCUCACAUGAGGAUCACCCAUGUCCUAGGAGGUCAGGAUAUAGCUCGGAUGCGUUGAGGCUAGAAGGGACAGCUG |  |  | 259 | 84.7 |
| GGACAGCGAGGAUAUACGUGUACGUUAUCCUCUAUGGGUCAACAUGAGGAUCACCCAUGUAGAAGGCGCAUAAU | 19.4 | 28.1 |  |  |
| ACUGGUCAAGGAUAUACAAUCGUGCUUCGGCACGUAAGAUCACAUGAGGAUCACCCAUGUAGAAGGUGACCAGU | 38.6 | 470 |  |  |
| AACAAUCUAUCUGAGGAUAUCAUGUCAAAGACAUGAGGAUCACCCAUGUACCAGGAAACUGGUUAUGAGAAGGCAGAUAGAUUGA |  |  | 1260 | 54.8 |
| CAGUACUGAGGAUAUACAUGAGGAUCACCCAUGUAAAAAACCUACGAAAGUAGGACAUGUAGAAGGCAGUACUG | 24.2 | 76.7 |  |  |
| CGUAUGUCAGGAUAUGCGUAUGCCACCCAGGACGGGCGGCAGCAGAAGGGACAUGAGGAUCACCCAUGUUCGGG | 75 | 68.4 |  |  |
| GGUACGCAUGUAGGAUAUCGAGCUCAAAGAGCUCGAGAAGGACAUGAGGAUCACCCAUGUCGUCACAGACAGUGACGGCGUACC | 20 | 38.7 |  |  |
| AUCAGCUCGUCAGGAUAUACGUCACUGCUUCAGCAGUGUGGUAAGAUCACAUGAGGAUCACCCAUGUAGAAGGGACGAGCUGAU | 14.1 | 268 |  |  |
| AUACUGAGCGUAAAUUACCUGAACAUGAGGAUCACCCAUGUGGAGGAUAUUGACCUAGCAAAGCUCGAGAAGGCCACUGGGAUG | 32.3 | 18.7 |  |  |
| UUUAAACAUGAGGAUCACCCAUGUUUUUUUAUGGGAGGAUAUCUAAGUUAAUUAUAUUAAGGAGAAGGCCUAUUUU |  |  | 146 | 26.7 |
| AUUGUAUAGGAAGGAUAUAGAAUAUUAUUUUAACAUGAGGAUCACCCAUGUAACCUUAUGUGUAGCUAGAAGGUCCAUUUGUUA | 248 | 302 |  |  |
| CCUCCACAUGAGGAUCACCCAUGUCAGGAUAUCGUGUGUGCUUUUUCGGUCUUUCGUGCGAGAAGGGACGUCUG | 27.6 | 26.7 |  |  |
| GGAUGGGACAGAGGAUAUACGUGCUAGAGAUACUAGCAAAAUUUCCUCACAUGAGGAUCACCCAUGUAGAAGGCUGUCCUAUCG | 15.2 | 513 |  |  |
| GGAAUAAAUGCAGGAUAUACGUGGAAAGCCUUCAACAUGAGGAUCACCCAUGUAGAAGGGCAUCUCCCGACCGAAUCGGAUCUC | 5.72 | 6.25 |  |  |
| UUUUAACAUGAGGAUCACCCAUGUGAGGAUAUCGAAAUUUAUAUUAAUAUUUAUAUAACGAGAAGGCACAUUUU | 68.4 | 90.1 |  |  |
| ACGGCUAACCCAGUUUAAAUCUCAAGAAGGGUACACUGGGCAAGGUACAUGAGGAUCACCCAUGUACAGGAUAUUGAGAUGAGA | 25.6 | 45.4 |  |  |
| ACUUCUAAGCAGAAGGCAGUCAUAGCAUUCGUCAUGUAGACAUGAGGAUCACCCAUGUAUAGUGCUGAGGAUAUGCUUGGAUAG | 11.8 | 10.7 |  |  |
| CUUACACAUGAGGAUCACCCAUGUGAGGAUAUGCGUACGUUGUCCGUAGGCGACGUGCGCAGAAGGCGCUUGGU | 61.6 | 62 |  |  |
| CCUCUACAUGAGGAUCACCCAUGUGAGGAUAUCUCGGAGCAGCCAAUUAAAGCGCUCCAGAGAAGGCACGUGUA | 17.9 | 25.2 |  |  |
| AAAUUGGUAGAGGAUAUCGGAUAGGAUUUACUGCGAGAAGGCUGCACAUGAGGAUCACCCAUGUUCUGUUGGGA | 123 | 152 |  |  |

| Sequence | apparent Kd [1] [nM] | apparent Kd [2] [nM] | apparent Kd [3] [nM] | apparent Kd [4] [nM] |
| --- | --- | --- | --- | --- |
| AUCGUUGGAGGAUAUGCUUGGAAAAAAAAAAAAAAAAAAAAACAUGAGGAUCACCCAUGUAGAAGGUCAAUGGA | 52.6 | 47.2 |  |  |
| GUGCGUGGCUAGGAUAUUGUGGAGUUUAGUCAGCGAGAAGGGACUACAUGAGGAUCACCCAUGUGUAGUUGCUC | 212 | 198 |  |  |
| AUAUGAUAGAUAGGAUAUACUGAGGUUGAAUGGGUAGAAGGAUCGAUAGGGAAGACUACAUGAGGAUCACCCAUGUUGUGGAUU |  |  | 88.4 | 52.6 |
| GUCAGCUCGUGAGGAUAUACAACACUGCUUCGGCAGUGUAUUAAGAUCACAUGAGGAUCACCCAUGUAGAAGGCACGAGCUGAU | 42.1 | 832 |  |  |
| CAGCCCUGAGGAUAUCCCUACUCGCACAUGAGGAUCACCCAUGUCCUCCUCCGGGCUUCGGGAGAAGGCAGGUCUC | 22.4 | 93.5 |  |  |
| GUGGCGGCCACAGGAUAUACCCGCGGUAGCCUGGUAGAAGGGUGGUCUCUCAGUCACAACAUGAGGAUCACCCAUGUAGAAAUC |  |  | 25.8 | 35.5 |
| GGUAGGAUCGCAGGAUAUGCUAUCCUUUGGGUAGCAGAAGGGUGAUAACAUGAGGAUCACCCAUGUCCUACCGGGCGUGAGCCC |  |  | 57.8 | 1590 |
| AAUUAGGUCACAGGAUAUACAACAACCAAUGCUGUAGAAGGGUGACACAUUCUUUGCUGACAUGAGGAUCACCCAUGUAACCAC |  |  | 69.3 | 11.2 |
| UUAUGAGAGCAGGAUAUCUUAUUUUUUUUUUAUAGAGAAGGGCUCACAUGAGGAUCACCCAUGUGGUCCUAGAU | 32.5 | 52.5 |  |  |
| CAGGGUCGUAUUCAGCCCGUCCACAUGAGGAUCACCCAUGUCAAGGAUAUAGAUUAAAAUACAAGCUAGAAGGUGACGCUGGGU | 14.3 | 42.6 |  |  |
| CUUUUGUGAGGAUAUUGGUAGUAAAUAAAUAAAAUUACUACUGAGAAGGCACAUGAGGAUCACCCAUGUUCCUC | 31.2 | 221 |  |  |
| GGUACCAUCACAGGAUAUGCUUUCCUUUGGGAAGCAGAAGGGUGUAACAUGAGGAUCACCCAUGUGGUGCCAGGGCGUGGGCCC |  |  | 212 | 19.2 |
| GCUGCAUAGGCAGGAUAUGCAAAAGCAGAUGCAAAGCAUCUGCAAUAAACAUGAGGAUCACCCAUGUAGAAGGGCCUGUGCAGU | 20.8 | 19.4 |  |  |
| CCAGACGUAGGAUAUACAUUUGGGUAAUCCCGCGGAAAGAUACAUGAGGAUCACCCAUGUAGAAGGGCGGUAAA | 31.1 | 21.1 |  |  |
| CGUAUAUGGGAGAAGGCAUGUCCCAAAGGGCUAUGAGGAUAUCCUAAGUGUACGCUUUGCGACAUGAGGAUCACCCAUGUAGCA |  |  | 10.5 | 6.36 |
| GUGAGGUAAGGAUAUAGUAGUGAAGGUAAGAUAUGAGAAUGCUAGAAGGUACAUGAGGAUCACCCAUGUUCGGG | 117 | 116 |  |  |
| GAGAAGUCAGGAUAUCCAUGGCGGCACUUGCGUGGUGGCGUGGAGAAGGGACAUGAGGAUCACCCAUGUAAAGA | 52.7 | 36.8 |  |  |
| GGAUGACAAAGUCAUCCUUAACGAACAUGAGGAUCACCCAUGUAGGAUAUGGUACUCAAAGAGUACCAGAAGGACAUGUGCCUU | 34.3 | 203 |  |  |
| GGGCCGGUGGAGAAGGAGCGUGCGAAACGCAUGCUAGGAUAUCCACAUGAGGAUCACCCAUGUGGGAAUAUCUGGUUUUCACAG | 3.85 | 4.65 |  |  |
| GGGUACAUCGGAGGAUAUCAUGUAAAUACAUGAGGAUCACCCAUGUCGAUGGAGACAUCUGAGAUUGAGAAGGCCGAUGUACCG |  |  | 19.4 | 6.45 |
| CCGGCGGGAGGAUAUACAUGAGGAUCACCCAUGUGCUUCAGCUAGGAGACUAGCAUUGGUAGAAGGCCCGCCGG | 19 | 160 |  |  |
